pIC50: −log10 of the molar value.
Experiments:
[1] = Cytotoxicity against human Hs578T cells; format: functional; details: Hs-578T
[2] = Cytotoxicity against human EKVX cells; format: functional
M14 = experiment: Cytotoxicity against human M14 cells; format: functional
KM12 = experiment: Cytotoxicity against human KM12 cells; format: functional
OVCAR-8 = experiment: Cytotoxicity against human OVCAR8 cells; format: functional
A549 = experiment: Cytotoxicity against human A549 cells; format: functional
U-251 = experiment: Cytotoxicity against human U251 cells; format: functional
BT-549 = experiment: Cytotoxicity against human BT549 cells; format: functional
RPMI-8226 = experiment: Cytotoxicity against human RPMI8226 cells; format: functional
SK-MEL-2 = experiment: Cytotoxicity against human SK-MEL-2 cells; format: functional
SF-268 = experiment: Cytotoxicity against human SF268 cells; format: functional
PC-3 = experiment: Cytotoxicity against human PC3 cells; format: functional
LOX IMVI = experiment: Cytotoxicity against human LOXIMVI cells; format: functional
HCC 2998 = experiment: Cytotoxicity against human HCC2998 cells; format: functional
SF-539 = experiment: Cytotoxicity against human SF539 cells; format: functional
SR = experiment: Cytotoxicity against human SR cells; format: functional
A498 = experiment: Cytotoxicity against human A498 cells; format: functional
HT-29 = experiment: Cytotoxicity against human HT-29 cells; format: functional
IGROV-1 = experiment: Cytotoxicity against human IGROV1 cells; format: functional
SW-620 = experiment: Cytotoxicity against human SW620 cells; format: functional
HOP-92 = experiment: Cytotoxicity against human HOP92 cells; format: functional
HL-60(TB) = experiment: Cytotoxicity against human HL-60(TB) cells; format: functional
UACC-62 = experiment: Cytotoxicity against human UACC62 cells; format: functional
COLO 205 = experiment: Cytotoxicity against human COLO205 cells; format: functional
MCF7 = experiment: Cytotoxicity against human MCF7 cells; format: functional
CCRF-CEM = experiment: Cytotoxicity against human CCRF-CEM cells; format: functional
NCI-H226 = experiment: Cytotoxicity against human NCI-H226 cells; format: functional
MDA-MB-468 = experiment: Cytotoxicity against human MDA-MB-468 cells; format: functional
786-0 = experiment: Cytotoxicity against human 786-0 cells; format: functional
[3] = Cytotoxicity against human NCI-ADR-RES cells; format: functional
OVCAR-5 = experiment: Cytotoxicity against human OVCAR5 cells; format: functional
RXF 393 = experiment: Cytotoxicity against human RXF393 cells; format: functional
NCI-H460 = experiment: Cytotoxicity against human NCI-H460 cells; format: functional
SN12C = experiment: Cytotoxicity against human SN12C cells; format: functional
SF-295 = experiment: Cytotoxicity against human SF295 cells; format: functional
MDA-MB-231 = experiment: Cytotoxicity against human MDA-MB-231 cells; format: functional
MOLT-4 = experiment: Cytotoxicity against human MOLT4 cells; format: functional
SNB-75 = experiment: Cytotoxicity against human SNB75 cells; format: functional
OVCAR-3 = experiment: Cytotoxicity against human OVCAR3 cells; format: functional
SK-OV-3 = experiment: Cytotoxicity against human SKOV3 cells; format: functional
T47D = experiment: Cytotoxicity against human T47D cells; format: functional
SK-MEL-5 = experiment: Cytotoxicity against human SK-MEL-5 cells; format: functional
MDA-MB-435 = experiment: Cytotoxicity against human MDA-MB-435 cells; format: functional
TK-10 = experiment: Cytotoxicity against human TK10 cells; format: functional
UACC-257 = experiment: Cytotoxicity against human UACC257 cells; format: functional
NCI-H23 = experiment: Cytotoxicity against human NCI-H23 cells; format: functional
ACHN = experiment: Cytotoxicity against human ACHN cells; format: functional
CAKI-1 = experiment: Cytotoxicity against human Caki1 cells; format: functional
Steryl-sulfatase = target: T1, Steryl-sulfatase (Homo sapiens, UniProt P08842); experiment: Inhibition of STS (unknown origin) using 4-MUS as substrate measured over 10 mins by fluorescence assay
T1 sequence (P08842 whole entry): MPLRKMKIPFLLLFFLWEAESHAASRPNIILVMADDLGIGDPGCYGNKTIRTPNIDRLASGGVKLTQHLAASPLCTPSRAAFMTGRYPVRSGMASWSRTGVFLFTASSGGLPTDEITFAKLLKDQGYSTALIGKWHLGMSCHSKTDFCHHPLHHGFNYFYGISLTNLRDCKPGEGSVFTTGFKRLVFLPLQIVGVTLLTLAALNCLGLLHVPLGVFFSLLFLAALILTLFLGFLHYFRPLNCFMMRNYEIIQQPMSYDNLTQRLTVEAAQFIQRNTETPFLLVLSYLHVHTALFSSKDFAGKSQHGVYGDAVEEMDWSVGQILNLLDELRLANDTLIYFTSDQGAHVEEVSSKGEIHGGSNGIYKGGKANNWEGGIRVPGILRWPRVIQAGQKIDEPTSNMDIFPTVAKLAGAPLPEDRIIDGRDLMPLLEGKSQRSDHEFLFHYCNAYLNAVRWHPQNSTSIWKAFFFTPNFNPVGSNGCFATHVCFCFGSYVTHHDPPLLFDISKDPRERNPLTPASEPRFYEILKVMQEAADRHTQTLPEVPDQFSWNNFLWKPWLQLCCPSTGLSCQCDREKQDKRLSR
How it was run: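 Purified STS (10 nM final) in 0.1 M Tris-HCl pH 7.0 containing Triton X-100, 4-MUS 200 µM final, and inhibitor at eleven concentrations (5 nM–5 µM). Ex 360/em 460 fluorescence read over 10 min at 24 °C, in quadruplicate, with no-enzyme controls. Vi/V0 from initial rates fit to a slope-factor equation. For tight binders, Ki app is the y-intercept of IC50 vs [E] (10–80 nM).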

C[C@]12CC[C@@H]3c4ccc(O)cc4CC[C@H]3[C@@H]1CC[C@@H]2NS(=O)(=O)c1cccc(Br)c1
GI50 [1]: 4 µM | GI50 [2]: 1000 nM | GI50 (M14): 1000 nM | GI50 (KM12): 1000 nM | GI50 (OVCAR-8): 1000 nM | GI50 (A549): 1000 nM | GI50 (U-251): 1000 nM | GI50 (BT-549): 3100 nM | GI50 (RPMI-8226): 1000 nM | GI50 (SK-MEL-2): 1000 nM | GI50 (SF-268): 1000 nM | GI50 (PC-3): 1000 nM | GI50 (LOX IMVI): 1000 nM | GI50 (HCC 2998): 1000 nM | GI50 (SF-539): 1000 nM | GI50 (SR): 1000 nM | GI50 (A498): 1000 nM | GI50 (HT-29): 1000 nM | GI50 (IGROV-1): 1000 nM | GI50 (SW-620): 1000 nM | GI50 (HOP-92): 1000 nM | GI50 (HL-60(TB)): 1000 nM | GI50 (UACC-62): 1000 nM | GI50 (COLO 205): 1000 nM | GI50 (MCF7): 3.7 µM | GI50 (CCRF-CEM): 1000 nM | GI50 (NCI-H226): 1000 nM | GI50 (MDA-MB-468): 2.4 µM | GI50 (786-0): 1000 nM | GI50 [3]: 1000 nM | GI50 (OVCAR-5): 1000 nM | GI50 (RXF 393): 1000 nM | GI50 (NCI-H460): 1000 nM | GI50 (SN12C): 1000 nM | GI50 (SF-295): 1000 nM | GI50 (MDA-MB-231): 3.9 µM | GI50 (MOLT-4): 1000 nM | GI50 (SNB-75): 1000 nM | GI50 (OVCAR-3): 1000 nM | GI50 (SK-OV-3): 1000 nM | GI50 (T47D): 5 µM | GI50 (SK-MEL-5): 1000 nM | GI50 (MDA-MB-435): 1000 nM | GI50 (TK-10): 1000 nM | GI50 (UACC-257): 1000 nM | GI50 (NCI-H23): 1000 nM | GI50 (ACHN): 1000 nM | GI50 (CAKI-1): 1000 nM

C[C@]12CC[C@@H]3c4ccc(O)cc4CC[C@H]3[C@@H]1CC[C@@H]2NS(=O)(=O)c1cccc(C(F)(F)F)c1
GI50 [1]: 3.2 µM | GI50 [2]: 1000 nM | GI50 (M14): 1000 nM | GI50 (KM12): 1000 nM | GI50 (OVCAR-8): 1000 nM | GI50 (A549): 1000 nM | GI50 (U-251): 1000 nM | GI50 (BT-549): 2700 nM | GI50 (RPMI-8226): 1000 nM | GI50 (SK-MEL-2): 1000 nM | GI50 (SF-268): 1000 nM | GI50 (PC-3): 1000 nM | GI50 (LOX IMVI): 1000 nM | GI50 (HCC 2998): 1000 nM | GI50 (SF-539): 1000 nM | GI50 (SR): 1000 nM | GI50 (A498): 1000 nM | GI50 (HT-29): 1000 nM | GI50 (IGROV-1): 1000 nM | GI50 (SW-620): 1000 nM | GI50 (HOP-92): 1000 nM | GI50 (HL-60(TB)): 1000 nM | GI50 (UACC-62): 1000 nM | GI50 (COLO 205): 1000 nM | GI50 (MCF7): 2.7 µM | GI50 (CCRF-CEM): 1000 nM | GI50 (NCI-H226): 1000 nM | GI50 (MDA-MB-468): 4.1 µM | GI50 (786-0): 1000 nM | GI50 [3]: 1000 nM | GI50 (OVCAR-5): 1000 nM | GI50 (RXF 393): 1000 nM | GI50 (NCI-H460): 1000 nM | GI50 (SN12C): 1000 nM | GI50 (SF-295): 1000 nM | GI50 (MDA-MB-231): 2.4 µM | GI50 (MOLT-4): 1000 nM | GI50 (SNB-75): 1000 nM | GI50 (OVCAR-3): 1000 nM | GI50 (SK-OV-3): 1000 nM | GI50 (T47D): 3.7 µM | GI50 (SK-MEL-5): 1000 nM | GI50 (MDA-MB-435): 1000 nM | GI50 (TK-10): 1000 nM | GI50 (UACC-257): 1000 nM | GI50 (NCI-H23): 1000 nM | GI50 (ACHN): 1000 nM | GI50 (CAKI-1): 1000 nM

CC(C)(C)c1ccc(S(=O)(=O)N[C@H]2CC[C@H]3[C@@H]4CCc5c(ccc(O)c5[N+](=O)[O-])[C@H]4CC[C@]23C)cc1
pIC50 (Steryl-sulfatase): 8.10

C[C@]12CC[C@@H]3c4cc([N+](=O)[O-])c(O)cc4CC[C@H]3[C@@H]1CC[C@@H]2NS(=O)(=O)c1cccc(Br)c1
pIC50 (Steryl-sulfatase): 7.30

C[C@]12CC[C@@H]3c4cc([N+](=O)[O-])c(O)cc4CC[C@H]3[C@@H]1CC[C@@H]2NS(=O)(=O)c1cccc(C(F)(F)F)c1
pIC50 (Steryl-sulfatase): 7.17

CC(C)(C)c1ccc(S(=O)(=O)N[C@H]2CC[C@H]3[C@@H]4CCc5cc(O)c([N+](=O)[O-])cc5[C@H]4CC[C@]23C)cc1
pIC50 (Steryl-sulfatase): 7.09

C[C@]12CC[C@@H]3c4cc([N+](=O)[O-])c(O)cc4CC[C@H]3[C@@H]1CC[C@@H]2NS(=O)(=O)c1ccc(-c2ccccc2)cc1
pIC50 (Steryl-sulfatase): 7.48

C[C@]12CC[C@@H]3c4ccc(O)c(Br)c4CC[C@H]3[C@@H]1CC[C@@H]2NS(=O)(=O)c1cccc(C(F)(F)F)c1
pIC50 (Steryl-sulfatase): 7.31

C[C@]12CC[C@@H]3c4cc(Br)c(O)cc4CC[C@H]3[C@@H]1CC[C@@H]2NS(=O)(=O)c1cccc(C(F)(F)F)c1
pIC50 (Steryl-sulfatase): 7.02
